Assay [1] deals with All-trans-retinol dehydrogenase [NAD(+)] ADH1B (Homo sapiens, UniProt P00325). In words: Inhibition of human alcohol dehydrogenase beta 1 activity. A digest of the protocol:
(§1)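 Purified human isozyme in 46 mM sodium phosphate with 0.25 mM EDTA, pH 7.0, 25 °C. The varied substrate (ethanol, acetaldehyde or cyclohexanone) was chosen per enzyme, with coenzyme fixed at 0.2 mM NADH or 2.0 mM NAD+. Inhibitor varied over at least a 3-fold range, 20–25 conditions in duplicate.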

The target of another assay is Alcohol dehydrogenase (Equus caballus, UniProt P00327+P00328). The assay can be described thus: Inhibition of horse liver alcohol dehydrogenase activity.
The target in assay [2] is T1, All-trans-retinol dehydrogenase [NAD(+)] ADH7 (Homo sapiens, UniProt P40394). The assay can be described thus: Inhibition of human alcohol dehydrogenase sigma activity. A digest of the protocol: as §1
T1 sequence (P40394 whole entry): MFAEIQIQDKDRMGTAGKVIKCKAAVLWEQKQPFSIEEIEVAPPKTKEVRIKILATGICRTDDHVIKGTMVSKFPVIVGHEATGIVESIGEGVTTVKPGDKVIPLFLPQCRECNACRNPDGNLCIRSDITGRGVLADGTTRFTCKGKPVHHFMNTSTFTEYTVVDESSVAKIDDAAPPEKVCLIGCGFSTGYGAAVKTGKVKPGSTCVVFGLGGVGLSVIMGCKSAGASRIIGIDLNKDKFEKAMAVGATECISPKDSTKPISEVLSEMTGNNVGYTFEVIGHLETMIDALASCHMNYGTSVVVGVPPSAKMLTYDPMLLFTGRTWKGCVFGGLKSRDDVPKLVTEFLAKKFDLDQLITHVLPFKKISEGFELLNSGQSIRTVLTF
The next assay has as its target Alcohol dehydrogenase 1C (Homo sapiens, UniProt P00326). In words: Inhibition of human alcohol dehydrogenase gamma2 activity. A digest of the protocol:
as §1

Assay [3] has as its target All-trans-retinol dehydrogenase [NAD(+)] ADH4 (Homo sapiens, UniProt P08319). The assay can be described thus: Inhibition of human alcohol dehydrogenase pi activity. An outline of the steps:
as §1

The target in the next assay is Alcohol dehydrogenase 1A (Homo sapiens, UniProt P07327). The assay can be described thus: Inhibition of human alcohol dehydrogenase alpha activity. A digest of the protocol:
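Purified human α isozyme. Buffer was 46 mM sodium phosphate with 0.25 mM EDTA, pH 7.0, 25 °C; runs were also done in 33 mM phosphate/EDTA, pH 8.0. NADH 0.2 mM or NAD+ 2.0 mM held fixed. NADH change followed at 340 nm.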

The target in assay [4] is T1, All-trans-retinol dehydrogenase [NAD(+)] ADH7. The assay can be described thus: Inhibitory activity against human alcohol dehydrogenase sigma. A digest of the protocol:
as §1

Chain of All-trans-retinol dehydrogenase [NAD(+)] ADH1B (P00325 whole entry): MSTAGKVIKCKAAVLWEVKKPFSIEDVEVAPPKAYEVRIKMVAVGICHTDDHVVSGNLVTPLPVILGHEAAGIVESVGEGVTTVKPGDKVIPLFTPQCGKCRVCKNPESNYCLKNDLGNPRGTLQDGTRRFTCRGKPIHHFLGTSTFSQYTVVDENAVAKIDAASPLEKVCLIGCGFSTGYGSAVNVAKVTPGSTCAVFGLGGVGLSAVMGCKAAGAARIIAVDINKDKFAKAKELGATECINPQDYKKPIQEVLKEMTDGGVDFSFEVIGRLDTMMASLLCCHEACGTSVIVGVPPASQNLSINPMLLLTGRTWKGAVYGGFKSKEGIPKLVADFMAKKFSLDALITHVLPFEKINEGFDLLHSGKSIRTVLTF
Chain of Alcohol dehydrogenase 1C (P00326 whole entry): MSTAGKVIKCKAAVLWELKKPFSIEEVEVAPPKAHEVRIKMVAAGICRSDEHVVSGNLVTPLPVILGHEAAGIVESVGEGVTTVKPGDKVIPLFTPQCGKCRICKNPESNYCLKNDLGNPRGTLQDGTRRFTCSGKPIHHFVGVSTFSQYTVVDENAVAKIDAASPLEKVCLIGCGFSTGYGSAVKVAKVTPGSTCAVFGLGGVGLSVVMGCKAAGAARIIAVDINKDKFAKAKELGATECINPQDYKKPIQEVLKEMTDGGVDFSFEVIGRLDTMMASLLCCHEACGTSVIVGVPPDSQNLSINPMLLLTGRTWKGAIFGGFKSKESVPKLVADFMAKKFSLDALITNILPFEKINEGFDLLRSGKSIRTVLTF
Chain of All-trans-retinol dehydrogenase [NAD(+)] ADH4 (P08319 whole entry): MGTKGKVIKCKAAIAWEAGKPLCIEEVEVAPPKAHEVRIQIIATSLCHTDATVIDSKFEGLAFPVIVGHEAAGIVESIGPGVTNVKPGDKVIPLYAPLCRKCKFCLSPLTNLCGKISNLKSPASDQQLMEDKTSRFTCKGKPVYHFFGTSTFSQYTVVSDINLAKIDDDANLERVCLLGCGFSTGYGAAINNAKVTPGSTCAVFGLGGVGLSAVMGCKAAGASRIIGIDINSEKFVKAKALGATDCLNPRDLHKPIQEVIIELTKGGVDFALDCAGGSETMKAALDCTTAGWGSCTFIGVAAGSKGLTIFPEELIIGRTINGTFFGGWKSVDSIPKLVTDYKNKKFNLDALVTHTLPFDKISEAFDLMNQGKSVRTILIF
Chain of Alcohol dehydrogenase 1A (P07327 whole entry): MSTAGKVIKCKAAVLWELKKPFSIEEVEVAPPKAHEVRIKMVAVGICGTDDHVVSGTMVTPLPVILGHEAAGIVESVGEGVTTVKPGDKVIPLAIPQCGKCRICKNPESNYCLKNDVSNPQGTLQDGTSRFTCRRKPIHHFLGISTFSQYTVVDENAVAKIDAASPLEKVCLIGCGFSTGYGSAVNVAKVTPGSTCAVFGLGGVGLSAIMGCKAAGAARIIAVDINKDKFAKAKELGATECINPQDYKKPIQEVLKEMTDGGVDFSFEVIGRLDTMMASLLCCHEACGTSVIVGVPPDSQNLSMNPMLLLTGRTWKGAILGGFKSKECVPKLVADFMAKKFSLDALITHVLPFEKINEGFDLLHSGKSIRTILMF

Consider `O=CNCC1CCCCC1`, for which the Ki (as a rule, the equilibrium dissociation constant of an inhibitor or competing ligand from its target) in assay [1] amounted to 1 µM; on Alcohol dehydrogenase it was 12 µM; in assay [2], 47 µM; on Alcohol dehydrogenase 1C, 5.8 µM; in assay [3] it was 7.1 µM; at Alcohol dehydrogenase 1A it was 3.6 µM.
For the compound `O=CN(C1CCCCC1)C1CC1`, the inhibition constant Ki in assay [1] amounted to 250 µM; on Alcohol dehydrogenase, 440 µM; in assay [2], 640 µM; on Alcohol dehydrogenase 1C, 120 µM; at Alcohol dehydrogenase 1A, 5.9 µM.
`CCCN(C=O)C1CCCCC1`: the Ki in assay [1] is 4000 µM; at Alcohol dehydrogenase, 5200 µM; on Alcohol dehydrogenase 1C it was 160 µM; at Alcohol dehydrogenase 1A, 14 µM.
Regarding `O=CNC1CCCC1`, the inhibition constant Ki turned out to be 7.3 µM in assay [1]; 7.6 µM at Alcohol dehydrogenase; 28 µM in assay [2]; 13 µM on Alcohol dehydrogenase 1C; 150 µM in assay [3]; 3.9 µM on Alcohol dehydrogenase 1A.
As for `CC(C)NC=O`, the Ki in assay [1] came out at 19 µM; at Alcohol dehydrogenase, 2.6 µM; in assay [2] it was 210 µM; on Alcohol dehydrogenase 1C, 15 µM; in assay [3], 1900 µM; on Alcohol dehydrogenase 1A it was 22 µM.
As to `O=CN(C1CCC1)C1CCC1`, the Ki in assay [1] was 4900 µM; at Alcohol dehydrogenase it was 7200 µM; in assay [2], 1800 µM; on Alcohol dehydrogenase 1C it was 19 µM; in assay [3] it was 280 µM; at Alcohol dehydrogenase 1A, 1.8 µM.
Take `CCCNC=O`: the inhibition constant (Ki) was 5.5 µM in assay [1]; 10 µM on Alcohol dehydrogenase; 21 µM in assay [2]; 120 µM on Alcohol dehydrogenase 1C; 300 µM in assay [3]; 5.6 µM on Alcohol dehydrogenase 1A.
As for `CC(C)CNC=O`, the Ki in assay [1] amounted to 26 µM; on Alcohol dehydrogenase, 13 µM; in assay [2], 180 µM; on Alcohol dehydrogenase 1C, 54 µM; in assay [3], 340 µM; on Alcohol dehydrogenase 1A, 5.5 µM.
With `CCCN(C=O)C1CCCC1`, the inhibition constant (Ki) in assay [1] worked out at 2800 µM; on Alcohol dehydrogenase, 1900 µM; in assay [2] it was 1700 µM; at Alcohol dehydrogenase 1C, 21 µM; in assay [3] it was 191 µM; at Alcohol dehydrogenase 1A it was 4.5 µM.
As to `CC(C)N(C=O)C1CCCCC1`, the Ki turned out to be 46 µM in assay [1]; 470 µM at Alcohol dehydrogenase; 1300 µM in assay [2]; 83 µM on Alcohol dehydrogenase 1C; 150 µM in assay [3]; 24 µM on Alcohol dehydrogenase 1A.
Consider `CCCCNC=O`, for which the inhibition constant (Ki) in assay [1] stood at 11 µM; at Alcohol dehydrogenase it was 16 µM; in assay [2] it was 30 µM; at Alcohol dehydrogenase 1C it was 100 µM; in assay [3] it was 110 µM; on Alcohol dehydrogenase 1A, 7.2 µM.
With `CCN(C=O)C1CCCCC1`, the inhibitory constant (Ki) in assay [1] amounted to 1500 µM; on Alcohol dehydrogenase it was 1400 µM; at Alcohol dehydrogenase 1C, 33 µM; on Alcohol dehydrogenase 1A it was 4.5 µM.
For the compound `O=CN(C1CCCC1)C1CC1`, the Ki in assay [1] is 4600 µM; at Alcohol dehydrogenase it was 110 µM; in assay [2], 930 µM; at Alcohol dehydrogenase 1C, 4.6 µM; in assay [3] it was 96 µM; at Alcohol dehydrogenase 1A, 0.88 µM.
Turning to `CN(C=O)C1CCCCC1`, the inhibitory constant (Ki) in assay [1] worked out at 920 µM; on Alcohol dehydrogenase, 600 µM; in assay [2] it was 4900 µM; on Alcohol dehydrogenase 1C, 40 µM; in assay [3] it was 120 µM; at Alcohol dehydrogenase 1A it was 5.5 µM.
For the compound `CCCCCCCN(C=O)C1CC1`, the inhibitory constant (Ki) in assay [1] was determined as 1900 µM; on Alcohol dehydrogenase it was 1100 µM; in assay [2], 960 µM; on Alcohol dehydrogenase 1C, 2.1 µM; in assay [3] it was 31 µM; at Alcohol dehydrogenase 1A it was 1.9 µM.
Turning to `O=CN(C1CCCC1)C1CCCC1`, the Ki worked out at 1600 µM in assay [1], 2600 µM at Alcohol dehydrogenase, 1000 µM on Alcohol dehydrogenase 1C and 7.4 µM on Alcohol dehydrogenase 1A.
Regarding `CCCCCCC(C)NC=O` (centres undefined), the Ki came out at 1.7 µM in assay [1]; 5.4 µM on Alcohol dehydrogenase; 100 µM in assay [2]; 0.41 µM on Alcohol dehydrogenase 1C; 40 µM in assay [3]; 7 µM at Alcohol dehydrogenase 1A.
Take `O=CNC1CCC1`: the inhibitory constant (Ki) in assay [4] is 54 µM; in assay [1], 2.9 µM; on Alcohol dehydrogenase, 1.7 µM; on Alcohol dehydrogenase 1C, 45 µM; in assay [3] it was 450 µM; at Alcohol dehydrogenase 1A it was 3.8 µM.
For `O=CNC1CC1`, the inhibition constant Ki was determined as 6.4 µM in assay [1]; 100 µM at Alcohol dehydrogenase; 300 µM in assay [2]; 700 µM at Alcohol dehydrogenase 1C; 5200 µM in assay [3]; 33 µM on Alcohol dehydrogenase 1A.
Regarding `O=CN(C1CCCC1)C1CCC1` [CYCLOBUTYL(CYCLOPENTYL)FORMAMIDE], the inhibition constant Ki came out at 10000 µM in assay [1]; 8600 µM on Alcohol dehydrogenase; 1100 µM in assay [2]; 47 µM at Alcohol dehydrogenase 1C; 360 µM in assay [3]; 0.36 µM at Alcohol dehydrogenase 1A.
Consider `O=CNC1CCCCC1` [CYCLOHEXYLFORMAMIDE], for which the Ki in assay [1] was determined as 3.4 µM; in assay [2] it was 380 µM; at Alcohol dehydrogenase 1C, 5.2 µM; in assay [3], 84 µM; at Alcohol dehydrogenase 1A, 2.3 µM.
In the case of `CCCCCCCNC=O` [HEPTYLFORMAMIDE], the Ki in assay [1] turned out to be 0.33 µM; on Alcohol dehydrogenase it was 3 µM; in assay [2], 0.74 µM; at Alcohol dehydrogenase 1C, 12 µM; in assay [3], 11 µM; on Alcohol dehydrogenase 1A it was 3.6 µM.

For the origin of these results see ChEMBL document CHEMBL1131219, “Inhibition of human alcohol dehydrogenases by formamides” (J Med Chem, 1998).
